“Also recorded” adds a separate entry of the source.
Columns and labels:
[1] = In vitro rat serum stability of 64Cu-labeled chelators; format: in vitro ADME; conditions: 37 °C, 48 h incubation, TLC
Outline: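 Chelator was labeled with 64Cu in 0.1 M NH4OAc, pH ~5.5. Labeled complex (10 μL, ~3.7 MBq) was added to 90 μL rat serum at 37 °C. Aliquots taken at 1, 2, 4, 24 and 48 h were run on C-18 TLC in 10% NH4OAc:MeOH (3:7), and percent 64Cu still bound was determined.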

[2] = Biodistribution of 64Cu-labeled BFCs in female SCID mice; format: in vivo; conditions: for radioactivity in blood (%ID/g): 24 h post-injection; for decrease of %ID/g in kidney by 24 h: by 24 h relative to 1 h
Outline: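 Female SCID mice, n = 4/group, received 64Cu-labeled chelator (0.74 MBq in 100 μL saline) by tail-vein injection; labeling was done in 0.1 M NH4OAc, pH 5.5. At 1, 4 and 24 h, mice were anesthetized with 1-2% isoflurane and killed by cervical dislocation. Blood, lung, liver, spleen, pancreas, kidney, muscle and bone were weighed and gamma-counted. %ID/g was decay-corrected and normalized to tissue weight.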

[3] = Complexation kinetics with Cu; format: physicochemical; conditions: ligand 1 mM, Cu(II) 7 μM, AAIII 14 μM, 0.15 M NH4OAc pH 5.0, room temperature, 1 h
Outline: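 Cu(II)–Arsenazo III reagent made in metal-free 0.15 M NH4OAc, pH 5.0 (14 μM AAIII, 7 μM Cu(II)), kept in the dark and stirred 2 h to equilibrate. Instrument zeroed against AAIII alone. Test compound was added from a 1 mM solution into the Cu(II)–AAIII cells at room temperature. A610 was read every 30 s for 1 h and compared with Cu(II)–AAIII alone.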

[4] = cited from earlier work

percentage of intact 64Cu complex in rat serum [1] | radioactivity in blood (%ID/g) [2] | decrease of %ID/g in kidney by 24 h [2] | SMILES | complexation kinetics with Cu(II) [3] | stability of 64Cu complex in rat serum [4]
93.9% | 0.47 ± 0.17 %ID/g |  | Nc1ccc(CC2CN(CC(=O)O)CCN(CC(=O)O)CCN(CC(=O)O)CCN2CC(=O)O)cc1 (stereo not shown) [p-NH2-Bn-DOTA, 2-(4-aminobenzyl)-1,4,7,10-tetraazacyclododecane-1,4,7,10-tetraacetic acid, reference compound] |  | 
97.9% |  |  | Nc1ccc(C[C@H]2CN(CC(=O)O)CCN(CC(=O)O)CCN2CC(=O)O)cc1 [p-NH2-Bn-NOTA, S-2-(4-aminobenzyl)-1,4,7-triazacyclononane-1,4,7-triacetic acid] |  | 

More lines, now with the values behind:

SMILES | percentage of intact 64Cu complex in rat serum [1] | radioactivity in blood (%ID/g) [2] | decrease of %ID/g in kidney by 24 h [2] | complexation kinetics with Cu(II) [3] | stability of 64Cu complex in rat serum [4]
O=C(O)CNC(Cc1ccc([N+](=O)[O-])cc1)CN1CCN(CC(=O)O)CCN(CC(=O)O)CC1 (stereo not shown) [C-NE3TA, 4-carboxymethyl-7-[2-(carboxymethyl-amino)-3-(4-nitro-phenyl)-propyl]-[1,4,7]triazonan-1-yl-acetic acid] |  | 0.18 ± 0.06 %ID/g | 60% | formed complexes with Cu(II) almost immediately; also recorded: rapidly formed complexes with Cu(II) | 
O=C(O)CNCCN1CCN(CC(=O)O)CCN(CC(=O)O)CC1 [NE3TA] |  |  |  |  | high stability
O=C(O)CN1CCN(CCN(CC(=O)O)Cc2ccc([N+](=O)[O-])cc2)CCN(CC(=O)O)CC1 [N-NE3TA, 4-carboxymethyl-7-[2-[carboxymethyl-(4-nitro-benzyl)-amino]-ethyl]-[1,4,7]triazonan-1-yl-acetic acid] |  | 0.13 ± 0.06 %ID/g | 60% | formed complexes with Cu(II) almost immediately; also recorded: rapidly formed complexes with Cu(II) | 

Source: paper PMC3470735 (Nuclear medicine and biology, 2012)
